Source: PubChem (several laboratories)
Shown are actives, neighbours in structure and some others; about 3.6% of the full set was active somewhere.
AHR act: human AHR activation. P35869. AHR-responsive luciferase reporter cells, luminescence. activation, % at 5 µM. actives 2.5% (n = 320,000); in the data active means activation above about 47%
Target sequence (P35869 whole entry, looked up): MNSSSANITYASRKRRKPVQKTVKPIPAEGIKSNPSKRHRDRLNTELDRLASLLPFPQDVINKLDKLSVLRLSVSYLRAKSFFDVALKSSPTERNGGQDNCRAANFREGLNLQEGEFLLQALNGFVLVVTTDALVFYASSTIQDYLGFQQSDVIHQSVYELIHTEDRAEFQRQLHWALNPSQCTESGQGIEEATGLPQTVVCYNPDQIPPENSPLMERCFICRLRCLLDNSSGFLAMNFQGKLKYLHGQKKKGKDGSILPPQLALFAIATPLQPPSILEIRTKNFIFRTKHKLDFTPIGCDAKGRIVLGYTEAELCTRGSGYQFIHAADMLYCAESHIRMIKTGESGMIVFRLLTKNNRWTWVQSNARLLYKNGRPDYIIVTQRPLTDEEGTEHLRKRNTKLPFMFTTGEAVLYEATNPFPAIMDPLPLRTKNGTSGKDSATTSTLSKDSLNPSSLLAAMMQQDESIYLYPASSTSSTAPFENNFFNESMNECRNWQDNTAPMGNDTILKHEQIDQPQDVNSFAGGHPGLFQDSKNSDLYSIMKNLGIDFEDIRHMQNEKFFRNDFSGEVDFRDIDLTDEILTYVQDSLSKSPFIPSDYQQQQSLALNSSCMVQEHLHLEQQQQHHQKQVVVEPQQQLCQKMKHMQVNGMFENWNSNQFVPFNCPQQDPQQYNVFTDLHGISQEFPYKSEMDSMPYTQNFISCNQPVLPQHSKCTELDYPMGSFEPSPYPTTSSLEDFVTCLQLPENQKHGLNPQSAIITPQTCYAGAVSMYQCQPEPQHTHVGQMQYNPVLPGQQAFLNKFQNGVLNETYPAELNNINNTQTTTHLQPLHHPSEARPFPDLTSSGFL
Hsp70 activator: Hsp70 transcriptional activation, primary screen; activation, % at 10 µM; actives 0.04% (n = 200,000); HeLa Hsp70 promoter luciferase reporter, luminescence; scaled: vehicle 0, proteasome-inhibitor control 100%;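 active means activation above the mean across all tested compounds plus 3 SD, cutoff set per campaign, cut at about 5.5% in these data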
PERK inh: human PERK inhibition, primary cell-based screen. Q9NZJ5. CHO PERK-DD fusion, SEAP luminescence translation reporter. inhibition, % at 5.6 µM. actives 0.17% (n = 220,000). AID 1416;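 active means inhibition above the mean inhibition of all tested compounds plus 3 SD, set separately per screening campaign, cut at about 2.9% in these data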;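 further: PERK kinase domain activated by AP20187 dimerizer at 100 nM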
STAT3 act: increases IL-6 driven STAT3 reporter signal; U3A cells, IL-6 STAT3-luciferase reporter, luminescence; 100% = signal with IL-6 EC80 alone; activation (% of control), % at 5.6 µM; actives 0.91% (n = 190,000); AID 871;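 active means activation above the screen-wide mean of compound activation plus 3 SD, cut at about 130% in these data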
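Material: STAT3-luciferase reporter U3A cells; Probe or stimulus: IL-6 (33 ng/mL); Incubation: compound pre-incubation 1 h before IL-6, then 6 h stimulation at 37 °C; Technique: luminescence from STAT3-driven luciferase reporter; Evaluation: % activation versus median of IL-6-stimulated wells; Controls: IL-6-only high control.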
PolyA inh: blocks polyadenylation in yeast reporter cells; S. cerevisiae SKY197-pL101 polyadenylation reporter, beta-gal luminescence; efflux-impaired pdr1/pdr3 knockout yeast; score 100 = 6 SD above DMSO; activity score, % at 12 µM; actives 0.02% (n = 300,000); AID 1875;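 active means lowest replicate activity score at least 50, where 100 means six control SD above control mean; inconclusive means lowest score under 50 but half or more replicates reach 50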;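 further: yeast exposed to compound for 9 h at 30 °C; higher score means more reporter readthrough which indicates perturbed polyadenylation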
HSF1 inh: HSF1 inhibition | activity change, negative = inhibition, % at 7.5 µM (by protocol) | actives 0.77% (n = 300,000) | NIH3T3-HGL HSE-luciferase, MG132-induced, luminescence 8 h; active compounds read low;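 active means more than half of replicate wells show activity change below -50%, luminescence cut by over half; inconclusive means some wells, but at most half, below -50%; inactive means no replicate well below -50%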;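 further: luciferase reports HSF-1 transcriptional activity via heat shock element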
Large screens that a line does not name were inactive.

Cc1ccc(C(=O)NC(=S)Nc2nc(-c3cccc([N+](=O)[O-])c3)cs2)c(Cl)c1	none
Cn1nc(-c2ccccn2)nc2c(=O)n(C)c(=O)nc1-2	PolyA inh inconclusive, HSF1 inh -94 (no result: Hsp70 activator, STAT3 act)
CN(C)c1nc(-c2cn(CCC#N)c3ccccc23)cs1	AHR act 62 (no result: Hsp70 activator, PERK inh, STAT3 act)
COc1ccc2nc(NC(=O)CSc3nnc(C)n3N)sc2c1	PERK inh 4.7 (no result: Hsp70 activator, STAT3 act)
COc1cccc(N(C(=O)c2cccs2)c2nc3ccccc3s2)c1	HSF1 inh -67
O=C(CC(=O)N/N=C/c1ccc(C(=O)O)cc1)NCCc1ccccc1	none (no result: Hsp70 activator, PERK inh, STAT3 act)
Cc1cc(OCC(=O)Nc2cccnc2)c2c(C)c(C)c(=O)oc2c1	AHR act 78 (no result: Hsp70 activator, PERK inh, STAT3 act)
O=[N+]([O-])c1cccc(-c2csc(Nc3ccccc3)n2)c1	AHR act 48.2, STAT3 act 147.3 (no result: PolyA inh)
FC(F)(F)c1cc(-c2ccccn2)nc2cc(-c3ccccc3)nn12	none (no result: Hsp70 activator, STAT3 act)
CC(C)CCNC(=O)Nc1ccc2c(c1)N(C)C(=O)CS2	AHR act 47.3
O=C1CCCC2=C1Sc1ccc(Cl)cc1N2	none (no result: Hsp70 activator, STAT3 act)
COc1cc(NC(=O)CN2C(=O)CN(C)C2=O)c(C)cc1[N+](=O)[O-]	none
Cc1ccc(S(=O)(=O)N2CCN(CC(=O)N/N=C\c3ccc(O)c(O)c3)CC2)cc1	none (no result: Hsp70 activator, STAT3 act)
Cc1cccn2cc(CCNC(=O)Cc3cccs3)nc12	none (no result: Hsp70 activator, STAT3 act)
Cc1ccc(Nc2nc(N)nc(CCl)n2)c(C)c1	HSF1 inh -63 (no result: Hsp70 activator, STAT3 act)
COc1ccc(-c2ncncc2-c2ccccc2)c(O)c1	none (no result: Hsp70 activator, PERK inh, STAT3 act)
COC(=O)c1c(NC(=S)Nc2ccc(C(=O)N3CCOCC3)cc2)sc2c1CCC2	PERK inh 3.0
O=C(c1ccc2c(=O)n3c(nc2c1)CCCCC3)N1CCc2ccccc21	none (no result: Hsp70 activator, STAT3 act)
CCOc1ccc(Nc2ncnc3ccc([N+](=O)[O-])cc23)cc1	AHR act 50
Cc1ccc(/C=N/Nc2nc(C(C)(C)C)cs2)o1	AHR act 50
Oc1[nH]c2ccccc2c1N=Nc1nncc2ccccc12	PolyA inh inconclusive (no result: Hsp70 activator, STAT3 act)
CCOC(=O)N1CCN(S(=O)(=O)c2ccc3c(c2)SCC(=O)N3)CC1	none
Cc1ccc(NC(=O)c2ccc(NS(=O)(=O)/C=C/c3ccccc3)cc2)nc1	none (no result: Hsp70 activator, PERK inh, STAT3 act)
CC(=O)N1CCN(C(=O)C2(NC(=O)Nc3cccc(F)c3)CCCCC2)CC1	none (no result: Hsp70 activator, PERK inh, STAT3 act)
CCOC(=O)c1cnc2ccc(C(=O)OC)cc2c1NCCN1CCOCC1	none
COc1ccc(NC(=O)/C(Cl)=C(/Cl)S(=O)(=O)Cc2ccccc2)cn1	HSF1 inh -75.8 (no result: AHR act)
COc1ccc(NC(=O)COc2cccc3c2CCN(C)C3=O)c(OC)c1	AHR act 77 (no result: Hsp70 activator, PERK inh, STAT3 act)
COc1c2ccoc2c(OC[C@@H](O)C(C)(C)O)c2oc(=O)ccc12	AHR act 50
Cc1ccccc1S(=O)(=O)NCC1CCCO1 (configuration not stated)	none (no result: Hsp70 activator, PERK inh, STAT3 act)
CCCCC(=O)Nc1ccc(NC(=O)c2ccc3c(c2)OCO3)cc1OC	none
COc1ccc(CC(=O)Nc2cccc(/C(C)=N/NC(=O)C3(C)CC3(Br)Br)c2)cc1 (configuration not stated)	none (no result: Hsp70 activator, PERK inh, STAT3 act)
O=C(CCC(=O)c1ccccc1)Nc1cccnc1	none
Cc1ccc(-c2nc(N/N=C/c3ccncc3)c3ccccc3n2)cc1	AHR act 64
O=C(Nc1cccnc1)NC1CCCCC1	none
CCOC(=O)C1CCN(S(=O)(=O)c2cc3c(cc2C)NC(=O)CO3)CC1	none (no result: Hsp70 activator, PERK inh, STAT3 act)
O=C(c1ccc(Cl)cc1Cl)C1(n2cncn2)Oc2ccccc2C1O (configuration not stated)	AHR act 66
CN(C)c1ccc(N=Nc2nc3ccccc3n2C)cc1	HSF1 inh -83 (no result: Hsp70 activator, STAT3 act)
CCN1C(=O)c2cccc3c(S(=O)(=O)N(C(C)=O)c4ccc(OC(C)=O)cc4)ccc1c23	none (no result: Hsp70 activator, PERK inh, STAT3 act, PolyA inh, HSF1 inh)
Cc1nc2ccc(NC(=O)Cc3ccc4c(c3)OCCO4)cc2s1	PolyA inh 84
CC1CCCN(C(=O)C2(NC(=O)Nc3cccc(F)c3)CCCCC2)C1 (configuration not stated)	HSF1 inh -86
